Assay results as given in ChEMBL document CHEMBL1177766, “2-Substituted N-aryl piperazines as novel triple reuptake inhibitors for the treatment of depression” (Bioorg Med Chem Lett, 2010).

Experiment: Clearance in human liver microsomes assessed per mg of protein by LC/MS analysis
Assay type: ADME, Microsome
Procedure, shortened: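 Human liver microsomes at 0.5 mg/mL protein. Reaction started with NADPH, run at 37 °C without shaking. Aliquots taken at 0.1, 10, 20 and 30 min for LC/MS analysis. Clearance expressed in µL/min/mg.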

Compound	microsomal CLint
c1ccc(CC2CNCCN2c2ccc3[nH]ncc3c2)cc1 (stereo not drawn)	3.8 µL/min/mg
Fc1cc(N2CCNCC2Cc2ccccc2)cc2cc[nH]c12 (stereo not drawn)	16.8 µL/min/mg
c1ccc(CC2CNCCN2c2ccc3[nH]ccc3c2)cc1 (stereo not drawn)	43.3 µL/min/mg
